Bioassay records: PubChem BioAssay, Broad Institute
Cneo AK release: causes C. neoformans cell lysis; lysis activity, % at 15 µM; hit rate 0.2% among 360,000; AID 651654; adenylate kinase release luminescence, 4 h; normalised: neutral wells 0, clomiphene wells 100;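 active = mean lysis activity across replicates of at least 80%, whatever share of replicates individually reach that level; inactive = mean lysis activity below 80%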
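read-out = cell lysis signal | test system = log-phase Cryptococcus neoformans yeast cells | input = cells at 5 × 10^6 per mL | medium = fresh YPD growth medium | signal = luminescent adenylate kinase detection reagent | timing = 4 h at 37 °C static, read 1 h later | dosing = single dose | controls = Clomiphene as positive lysis control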
miR-122 sensor: miR-122 inhibition in Huh7 cells. Huh7 miR-122 Renilla luciferase sensor, 48 h; neutral wells = 0, positive control = 100. activation (reporter increase), % at 12.5 µM. hit rate 0.3% among 340,000. AID 602342;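 active = mean replicate activation score at least 90 and every replicate individually at or above 90; inconclusive = only one of the two criteria met; inactive = neither criterion met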;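 note: higher luciferase means less miR-122 activity so hits act as miR-122 inhibitors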
GSIS activator: primary screen for activators of insulin secretion dependent on glucose, INS-1E cells, GLuc reporter luminescence. INS-1E GLuc reporter insulin secretion, 2-3 h. activation, % at 16.6 µM. hit rate 0.61% among 370,000;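 active = lowest replicate activation of at least 40%, so every replicate reaches that level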;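 note: 0% = median of neutral control wells and 100% = median of IBMX positive control wells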
Rtt109 HAT inh: inhibitors of Candida albicans Rtt109/Vps75 histone acetyltransferase; Q5AAJ8; purified Rtt109/Vps75, ThioGlo CoA-SH fluorescence, 4 h; inhibition, % at 34.9 µM; hit rate 0.16% among 330,000; AID 540336;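 active = inhibition of at least 50% in every replicate; inconclusive = best replicate reaches 50% inhibition but some replicates fall short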
Env fusion inh: HIV envelope-mediated fusion inhibition; HeLa-JRFL Env/CEM21 cell fusion, luciferase; inhibition, % at 12.3 µM; hit rate 1.1% among 360,000;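 active = mean replicate inhibition score of at least 50 and every replicate individually at or above 50; inconclusive = only one of the two criteria met; inactive = mean below 50 and not all replicates reaching 50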;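 note: 0% = plate neutral controls and 100% = maraviroc near 300 nM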
dFosB act: mouse delta FosB homodimer activation. P13346. hit rate 0.99% among 340,000. AID 493131. activation, % at 25 µM. purified delta FosB, TAMRA-CDK5 oligo fluorescence polarization; percent of positive-control signal above neutral wells;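 active = mean activation above about 17%, with every replicate also reaching it, limit read from the data, passing the limit was not always enough; inconclusive = only one of the two conditions met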
Target sequence (P13346 whole entry, looked up): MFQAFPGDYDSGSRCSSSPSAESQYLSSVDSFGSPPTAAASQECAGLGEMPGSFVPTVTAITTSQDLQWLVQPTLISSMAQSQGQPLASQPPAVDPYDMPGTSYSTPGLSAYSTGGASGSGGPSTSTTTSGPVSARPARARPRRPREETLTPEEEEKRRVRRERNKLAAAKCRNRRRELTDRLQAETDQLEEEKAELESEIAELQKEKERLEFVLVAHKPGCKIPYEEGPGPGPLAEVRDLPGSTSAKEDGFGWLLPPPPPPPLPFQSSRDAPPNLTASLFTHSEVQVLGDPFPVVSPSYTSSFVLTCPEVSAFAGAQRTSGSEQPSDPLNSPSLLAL
Numbers without * were called inactive; ? = inconclusive; · = no result given; [ ] = another dose, or the depositor's remark. Shown are actives, neighbours in structure and some others; about 2.4% of the full set was active somewhere.

SMILES | Cneo AK release | miR-122 sensor | GSIS activator | Rtt109 HAT inh | Env fusion inh | dFosB act
COc1ccc(C)cc1NC(=O)c1cnc2scc(C)n2c1=O | 1 | 4 | 2 | 15 | ? | -5
Cc1ccc2nc(NC(=O)CSc3nc(=O)n(CCN(C)C)c4c3CCCC4)sc2c1 | 1 | 4 | 376* | -5 | -26 | -8
CC(C)CN(C(=O)C1CC1)C1CCS(=O)(=O)C1 (configuration not stated) | 0 | 4 | 7 | -1 | · | 1
C[C@@H]1CN([C@H](C)CO)C(=O)c2cc(NC(=O)c3ccncc3)ccc2O[C@@H](C)CCCCO[C@H]1CN(C)S(=O)(=O)c1cccs1 | -4 | 3[16.7 µM] | -12 | · | -34[16.7 µM] | ·
CSc1nnc(NC(=O)c2nc(S(=O)(=O)Cc3cccc(C)c3)ncc2Cl)s1 | 1 | 2 | -2 | ? | 89* | -5
COC(=O)C1CCCN1C(C(=O)NC1CCCCC1)c1ccc(Cl)cc1 (configuration not stated) | -2 | -3 | -4 | -7 | 66* | 0
O=C(Nc1ccc(CN2CCS(=O)(=O)CC2)cc1)c1ccc(C(F)(F)F)cc1 | 5 | -10 | · | 4 | 76* | 0
CCN(CC)S(=O)(=O)c1ccc(OC)c(NC(=O)c2cc([N+](=O)[O-])ccc2N2CCOCC2)c1 | 3 | -5 | · | · | 67* | ·
O=C(NCC[C@H]1CC[C@H](NS(=O)(=O)Cc2ccccc2)[C@@H](CO)O1)C1CC1 | -6 | · | 8 | · | -2[16.7 µM] | ·
COc1ccc2c3c([nH]c2c1)[C@H](CO)N(C(=O)NC(C)C)CC31CCN(C(=O)c2ccncc2)CC1 | · | · | 3 | · | · | ·
COc1ccc(/C=C/C(=O)NC(=S)NNC(=O)c2cnccn2)cc1 | · | -9 | 5 | -15 | -12 | 17*
O=C(Nc1cc(C(F)(F)F)ccc1F)C1Cc2c(-c3ccccc3Oc3ccccc3)ccnc2O1 (configuration not stated) | 3 | -2 | · | · | 79* | ·
C=CCn1c(N2CCCCCC2)nc2c1c(=O)[nH]c(=O)n2C | 0 | -4 | · | -4 | -24 | 2
COc1cccc(S(=O)(=O)N[C@@H]2CC[C@H](CC(=O)NCc3ccncc3)O[C@@H]2CO)c1 | -2 | -11[16.7 µM] | 3 | · | 56*[16.7 µM] | ·
COc1cccc2cc(-c3cc(=O)oc4ccc(OCC(C)=O)cc34)oc12 | -1 | -3 | 24 | -4 | 1 | -9
CC(=Nc1ccccc1)C1=C(O)C(Cc2cccc(F)c2)NC1=O (configuration not stated) | -4 | 158* | 19 | · | -31 | ·
COc1cc(OC)c(NC(=O)CN(C)S(=O)(=O)c2ccc(-c3ccc(=O)[nH]n3)s2)cc1Cl | -4 | -4 | 3 | 52* | 0 | -7
C[C@H]1CN(C)C(=O)c2cc(NS(C)(=O)=O)ccc2O[C@H]1CN(C)S(C)(=O)=O | · | · | 21 | · | · | ·
C[C@@H]1CN([C@H](C)CO)C(=O)c2cc(NS(=O)(=O)c3ccc(Cl)cc3)ccc2O[C@@H]1CN(C)Cc1ccc(Cl)c(Cl)c1 | -1 | -16[16.7 µM] | -9 | · | ? | ·
C=C[C@@H]1c2ccccc2N(S(=O)(=O)c2ccc(C)cc2)[C@H](c2ccc(C(F)(F)F)cc2)C1(C#N)C#N | 0 | · | 5 | -2 | 56* | -2
COC(=O)C1=C(C)N(Cc2cccc(C(F)(F)F)c2)C(=NCc2ccc3c(c2)OCO3)NC1CCc1ccccc1 (configuration not stated) | · | · | 114* | · | 41 | ·
C[C@@H]1CCn2cc(nn2)COC[C@H](Cc2ccccc2)NC1=O | · | · | 6 | · | · | ·
CCOC(=O)c1nn(-c2ccc(F)cc2)c2nc(Nc3ccccc3)cc(=O)n12 | · | · | -5 | -1 | · | -6
O=C(Nc1cc(F)ccc1F)N[C@H]1CC[C@@H](CCn2cc(C3CC3)nn2)O[C@@H]1CO | 3 | -3[16.7 µM] | 3 | · | -1[16.7 µM] | ·
S=C1NC2(CCCCC2)Cc2ccccc21 | -11 | -2 | 12 | 51* | -18 | -7
COc1ccc2c3c(n(C)c2c1)[C@@H](CO)N(C(=O)Nc1ccc(F)cc1)CC31CCN(C(=O)NC2CCCC2)CC1 | · | · | -28 | · | · | ·
CC(=O)N1CC2(C1)[C@@H](c1ccc(-c3cccc(F)c3)cc1)[C@@H](CO)N2CC1CCOCC1 | · | · | -22 | · | · | ·
